Measured values from ChEMBL document CHEMBL4428054, “Synthesis of Fluorescent Binaphthyl Amines That Bind c-MYC G-Quadruplex DNA and Repress c-MYC Expression” (J Med Chem, 2016).
Active and inactive are the calls of the source. No cut-off for these calls is given here.

Assays:
HeLa [1] = test: Cell cycle arrest in human HeLa cells assessed as accumulation at G2/M phase at 5 uM incubated for 24 hrs by propidium iodide staining based flow cytometry (reference value: 25.5%); assay type: functional
Quadruplex DNA [2] = test: Binding affinity to c-MYC G-quadruplex (unknown origin) assessed as induction of chemical shift perturbations of imino protons by 1H-NMR spectroscopy; assay type: nucleic-acid assay; conditions: unidentified
In short: (§1)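 1D 1H NMR of c-MYC quadruplex DNA at different ligand:DNA ratios, monitoring imino and aromatic regions against partial signal assignments. Chemical shift perturbation or line broadening was noted separately at ratios below 1 and at ratios of 1 or above.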

dsDNA [3] = test: Binding affinity to 20 equivalents of dsDNA (unknown origin) in 100 mM KCl, 10 mM Tris.HCl at pH 7.4 by fluorescence spectroscopy relative to untreated control; assay type: nucleic-acid assay
In short: (§2)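 Fluorescence titration in 100 mM KCl, 10 mM Tris·HCl, pH 7.4. Excitation was 350 nm and emission was read at the 430 nm maximum. Ligand (1 μM for c-MYC) was titrated with increasing quadruplex or ds DNA, up to 20 equiv. Change in intensity was scored, and Kd was derived from the titration curves.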

Quadruplex DNA [4] = test: Binding affinity to pre-annealed c-MYC G-quadruplex (unknown origin) in 100 mM KCl, 10 mM Tris.HCl at pH 7.4 by fluorescence spectroscopy relative to untreated control; assay type: nucleic-acid assay, unidentified; in short: as §2
unidentified [5] = test: Selectivity for 5'-FAM and 3'-TAMRA-labeled c-MYC G-quadruplex (unknown origin) over 5'-FAM and 3'-TAMRA-labeled c-KIT2 G-quadruplex (unknown origin)
[6] = Drug localization in nucleus of human HeLa cells at 5 uM incubated for 2 hrs by fluorescence microscopy; assay type: ADME, subcellular
In short: (§3)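 Intrinsic ligand fluorescence imaged by fluorescence microscopy in HeLa cells after 2 h at 5.0 μM. Merged images were used to assign nuclear versus cytoplasmic localisation.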

HeLa [7] = test: Cell cycle arrest in human HeLa cells assessed as accumulation at subG1 phase at 5 uM incubated for 24 hrs by propidium iodide staining based flow cytometry (reference value: 2.2%); assay type: functional
Quadruplex DNA [8] = test: Stabilization of 5'-FAM and 3'-TAMRA-labeled k-RAS G-quadruplex (unknown origin) assessed as change in melting temperature at 1 uM by FRET assay; assay type: nucleic-acid assay; conditions: unidentified
In short: (§4)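 FRET melting of dual-labelled (5′-FAM/3′-TAMRA) promoter quadruplexes or duplex in 60 mM potassium cacodylate buffer, pH 7.4. ΔTm is taken against ligand-free Tm. The ligand was tested across a concentration series. Maximum measurable Tm is 93 °C.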

Quadruplex DNA [9] = test: Stabilization of 5'-FAM and 3'-TAMRA-labeled c-KIT2 G-quadruplex (unknown origin) assessed as change in melting temperature at 1 uM in presence of 100 nM to 10 uM dsDNA by FRET assay; assay type: nucleic-acid assay; conditions: unidentified
[10] = Selectivity for 5'-FAM and 3'-TAMRA-labeled c-MYC G-qudaruplex (unknown origin) over 5'-FAM and 3'-TAMRA-labeled c-KIT1 G-qudaruplex (unknown origin)
HeLa [11] = test: Effect on GAPDH mRNA expression in human HeLa cells at 1 to 5 uM incubated for 24 hrs by RT-PCR method; assay type: ADME, cell-based
HeLa [12] = test: Effect on GAPDH protein expression in human HeLa cells at 1 to 5 uM incubated for 24 hrs by Western blot method; assay type: ADME, cell-based
In short: (§5)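 Western blot of HeLa lysates after 24 h at 1, 2.5 or 5 μM, with DMSO control. c-MYC was probed, GAPDH served as loading control, and bands were quantified by densitometry.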

[13] = Drug localization in cytoplasm of human HeLa cells at 5 uM incubated for 2 hrs by fluorescence microscopy; assay type: ADME, subcellular; in short: as §3
Quadruplex DNA [14] = test: Stabilization of 5'-FAM and 3'-TAMRA-labeled c-KIT1 G-quadruplex (unknown origin) assessed as change in melting temperature at 1 uM in presence of 100 nM to 10 uM dsDNA by FRET assay; assay type: nucleic-acid assay; conditions: unidentified
Quadruplex DNA [15] = test: Stabilization of 5'-FAM and 3'-TAMRA-labeled k-RAS G-quadruplex (unknown origin) assessed as change in melting temperature at 1 uM in presence of 100 nM to 10 uM dsDNA by FRET assay; assay type: nucleic-acid assay; conditions: unidentified
Quadruplex DNA [16] = test: Stabilization of 5'-FAM and 3'-TAMRA-labeled c-KIT1 G-quadruplex (unknown origin) assessed as change in melting temperature at 1 uM by FRET assay; assay type: nucleic-acid assay; conditions: unidentified; in short: as §4
HeLa [17] = test: Cell cycle arrest in human HeLa cells assessed as accumulation at G0/G1 phase at 5 uM incubated for 24 hrs by propidium iodide staining based flow cytometry (reference value: 61.5%); assay type: functional
Quadruplex DNA [18] = test: Stabilization of c-MYC G-quadruplex in human HeLa cells assessed as reduction in c-MYC mRNA level at 5 uM incubated for 24 hrs by Western blot method; assay type: cell-based; parameters: scale not given: the % may be the effect or the level left; conditions: in the assay text read “c-MYC protein level” for “c-MYC mRNA level”; in short: as §5
Quadruplex DNA [19] = test: Binding affinity to pre-annealed c-KIT1 G-quadruplex (unknown origin) in 100 mM KCl, 10 mM Tris.HCl at pH 7.4 by fluorescence spectroscopy relative to untreated control; assay type: nucleic-acid assay, unidentified; in short: as §2
HeLa [20] = test: Induction of apoptosis in human HeLa cells assessed as viable cell level at 5 uM incubated for 24 hrs by Annexin V-FITC staining based flow cytometry; assay type: functional
A549 = test: Cytotoxicity against human A549 cells incubated for 24 hrs by MTT assay; assay type: functional, cell-based; conditions: A549, 24 h
In short: (§6)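 MTT growth-inhibition assay in HeLa, A549 and mouse C2C12 cells. Cells given 0.1% DMSO served as control. IC50 values were reported.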

dsDNA [21] = test: Binding affinity to dsDNA (unknown origin) in 10 mM Tris.HCl buffer containing 100 mM KCl at pH 7.4 by UV/Visible spectroscopy; assay type: nucleic-acid assay
Quadruplex DNA [22] = test: Stabilization of c-MYC G-quadruplex in human HeLa cells assessed as reduction in c-MYC mRNA level at 5 uM incubated for 24 hrs by RT-PCR method; assay type: cell-based; parameters: scale not given: the % may be the effect or the level left
In short: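 qRT-PCR on HeLa cells treated 24 h at 1.0, 2.5 or 5.0 μM. c-MYC mRNA was normalised to GAPDH and compared with 0.1% DMSO-treated control.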

dsDNA [23] = test: Stabilization of 5'-FAM and 3'-TAMRA-labeled dsDNA (unknown origin) assessed as change in melting temperature at 1 uM by FRET assay; assay type: nucleic-acid assay; in short: as §4
Quadruplex DNA [24] = test: Binding affinity to pre-annealed c-MYC G-quadruplex (unknown origin) assessed as increase in fluorescence intensity at 1 uM in 100 mM KCl, 10 mM Tris.HCl at pH 7.4 by fluorescence spectroscopy relative to untreated control; assay type: nucleic-acid assay; conditions: unidentified; in short: as §2
Quadruplex DNA [25] = test: Stabilization of 5'-FAM and 3'-TAMRA-labeled c-MYC G-quadruplex (unknown origin) assessed as change in melting temperature at 1 uM in presence of 100 nM to 10 uM dsDNA by FRET assay; assay type: nucleic-acid assay; conditions: unidentified
unidentified [26] = test: Selectivity for 5'-FAM and 3'-TAMRA-labeled c-MYC G-quadruplex (unknown origin) over 5'-FAM and 3'-TAMRA-labeled k-RAS G-quadruplex (unknown origin)
Quadruplex DNA [27] = test: Stabilization of 5'-FAM and 3'-TAMRA-labeled c-MYC G-quadruplex (unknown origin) assessed as change in melting temperature at 1 uM by FRET assay; assay type: nucleic-acid assay; conditions: unidentified; in short: as §4
Quadruplex DNA [28] = test: Binding affinity to pre-annealed c-KIT2 G-quadruplex (unknown origin) in 100 mM KCl, 10 mM Tris.HCl at pH 7.4 by fluorescence spectroscopy relative to untreated control; assay type: nucleic-acid assay, unidentified; in short: as §2
HeLa [29] = test: Cell cycle arrest in human HeLa cells assessed as accumulation at S phase at 5 uM incubated for 24 hrs by propidium iodide staining based flow cytometry (reference value: 10.8%); assay type: functional
Quadruplex DNA [30] = test: Binding affinity to pre-annealed c-MYC G-quadruplex (unknown origin) in 10 mM Tris.HCl buffer containing 100 mM KCl at pH 7.4 by UV/Visible spectroscopy; assay type: nucleic-acid assay, unidentified
In short: (§7)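 UV–vis titration of 20 μM ligand with preannealed c-MYC quadruplex (0–1.4 equiv) in 100 mM KCl, 10 mM Tris·HCl, pH 7.4. Hypochromicity was followed at the 362 nm ligand band, because the 298 nm band overlaps DNA absorbance. Kd was fitted with the Hill 1 equation.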

HeLa [31] = test: Induction of apoptosis in human HeLa cells assessed as early apoptotic cells level at 5 uM incubated for 24 hrs by Annexin V-FITC staining based flow cytometry (reference value: 1.1%); assay type: functional
HeLa [32] = test: Induction of apoptosis in human HeLa cells assessed as late apoptotic cells level at 5 uM incubated for 24 hrs by Annexin V-FITC staining based flow cytometry (reference value: 0.8%); assay type: functional
dsDNA [33] = test: Stabilization of 5'-FAM and 3'-TAMRA-labeled dsDNA (unknown origin) assessed as change in melting temperature at 5 uM by FRET assay; assay type: nucleic-acid assay; in short: as §4
C2C12 = test: Cytotoxicity against mouse C2C12 cells incubated for 24 hrs by MTT assay; assay type: cell-based; conditions: C2C12, 24 h; in short: as §6
Quadruplex DNA [34] = test: Binding affinity to c-MYC G-quadruplex (unknown origin) assessed as induction of line broadening of imino protons by 1H-NMR spectroscopy; assay type: nucleic-acid assay; conditions: unidentified; in short: as §1
HeLa [35] = test: Induction of apoptosis in human HeLa cells assessed as necrotic cells level at 5 uM incubated for 24 hrs by Annexin V-FITC staining based flow cytometry (reference value: 0.1%); assay type: functional
Quadruplex DNA [36] = test: Binding affinity to pre-annealed c-MYC G-quadruplex (unknown origin) assessed as hypochromacity at 20 uM in 10 mM Tris.HCl buffer containing 100 mM KCl at pH 7.4 by UV/Visible spectroscopy; assay type: nucleic-acid assay; conditions: unidentified; in short: as §7
HeLa [37] = test: Cytotoxicity against human HeLa cells incubated for 24 hrs by MTT assay; assay type: functional, cell-based; in short: as §6
Quadruplex DNA [38] = test: Binding affinity to pre-annealed k-RAS G-quadruplex (unknown origin) in 100 mM KCl, 10 mM Tris.HCl at pH 7.4 by fluorescence spectroscopy relative to untreated control; assay type: nucleic-acid assay, unidentified; in short: as §2
Quadruplex DNA [39] = test: Stabilization of 5'-FAM and 3'-TAMRA-labeled c-MYC G-quadruplex (unknown origin) assessed as change in melting temperature at 3 uM by FRET assay; assay type: nucleic-acid assay; conditions: unidentified; in short: as §4
Quadruplex DNA [40] = test: Stabilization of 5'-FAM and 3'-TAMRA-labeled c-KIT2 G-quadruplex (unknown origin) assessed as change in melting temperature at 1 uM by FRET assay; assay type: nucleic-acid assay; conditions: unidentified; in short: as §4
Quadruplex DNA [41] = test: Effect on parallel topology of c-MYC G-quadruplex (unknown origin) at 0 to 5 equivalent by CD spectroscopy; assay type: nucleic-acid assay; conditions: unidentified

CN(C)CCCNC(=O)c1ccc(Nc2ccc(-c3ccc(Nc4ccc(C(=O)NCCCN(C)C)cc4)c4ccccc34)c3ccccc23)cc1
Activity (HeLa [1]): 8.6% | Activity (Quadruplex DNA [2]): Active | Activity (dsDNA [3]): inactive | Kd (Quadruplex DNA [4]): 21.4 µM | Selectivity ratio (unidentified [5]): 3 to 5 | Drug uptake [6]: Active | Activity (HeLa [7]): 39.2% | ΔTm (Quadruplex DNA [8]): 18 °C | Activity (Quadruplex DNA [9]): Active | Selectivity ratio [10]: 3 to 5 | Activity (HeLa [11]): Non-Toxic | Activity (HeLa [12]): Non-Toxic | Drug uptake [13]: Active | Activity (Quadruplex DNA [14]): Active | Activity (Quadruplex DNA [15]): Active | ΔTm (Quadruplex DNA [16]): 9 °C | Activity (HeLa [17]): 46.9% | Activity (Quadruplex DNA [18]): 36% | Kd (Quadruplex DNA [19]): 19.4 µM | Activity (HeLa [20]): Active | IC50 (A549): ≥ 40 µM | Activity (dsDNA [21]): inactive | Activity (Quadruplex DNA [22]): 27% | ΔTm (dsDNA [23]): 1 °C | fold change (FC) (Quadruplex DNA [24]): 1.2 | Activity (Quadruplex DNA [25]): Active | Selectivity ratio (unidentified [26]): 3 to 5 | ΔTm (Quadruplex DNA [27]): 15 °C | Kd (Quadruplex DNA [28]): 14.1 µM | Activity (HeLa [29]): 5.3% | Kd (Quadruplex DNA [30]): 22.6 µM | Activity (HeLa [31]): 37.9% | Activity (HeLa [32]): 3.6% | Activity (dsDNA [33]): inactive | IC50 (C2C12): ≥ 40 µM | Activity (Quadruplex DNA [34]): Active | Activity (HeLa [35]): 0.5% | Activity (Quadruplex DNA [36]): 18% | IC50 (HeLa [37]): 7.24 µM | Kd (Quadruplex DNA [38]): 13 µM | ΔTm (Quadruplex DNA [39]): 23 °C | ΔTm (Quadruplex DNA [40]): 7 °C | Activity (Quadruplex DNA [41]): inactive
